Test results: ChEMBL document CHEMBL3091303, “1,3-Dialkyl-substituted tetrahydropyrimido[1,2-f]purine-2,4-diones as multiple target drugs for the potential treatment of neurodegenerative diseases” (Bioorg Med Chem, 2013)

Tests used:
[1] = target: T1, MAO-B (amine oxidase [flavin-containing] B) (Homo sapiens, UniProt P27338); experiment: Inhibition of human MAO-B at 10 uM relative to control
T1 sequence (P27338 whole entry): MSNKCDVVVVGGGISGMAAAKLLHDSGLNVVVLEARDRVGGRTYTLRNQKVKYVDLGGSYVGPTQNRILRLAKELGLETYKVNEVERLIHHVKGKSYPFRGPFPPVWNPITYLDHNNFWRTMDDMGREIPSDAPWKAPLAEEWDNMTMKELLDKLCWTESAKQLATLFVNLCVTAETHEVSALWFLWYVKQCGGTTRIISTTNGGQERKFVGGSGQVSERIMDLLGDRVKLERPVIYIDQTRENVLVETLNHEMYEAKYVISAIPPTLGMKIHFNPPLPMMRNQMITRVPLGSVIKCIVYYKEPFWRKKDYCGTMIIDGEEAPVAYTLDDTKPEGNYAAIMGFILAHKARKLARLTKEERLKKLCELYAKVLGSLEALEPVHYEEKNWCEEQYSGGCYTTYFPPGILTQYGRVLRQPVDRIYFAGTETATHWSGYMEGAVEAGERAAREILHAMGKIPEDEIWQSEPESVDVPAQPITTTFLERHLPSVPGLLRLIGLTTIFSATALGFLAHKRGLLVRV
Procedure, shortened: (§1)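 Human MAO-A and MAO-B inhibition, screened first at a test concentration of 10 µM.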

[2] = target: T2, Amine oxidase [flavin-containing] B (Homo sapiens, UniProt P27338); experiment: Inhibition of human MAO-B
T2 sequence (P27338 whole entry): T1 sequence (P27338 whole entry)

[3] = target: T3, Adenosine receptor A3 (Homo sapiens) (UniProt P0DMS8); experiment: Displacement of [3H]PSB-11 from human adenosine A3 receptor expressed in CHO cells relative to control; format: cell-based; parameters: concentration or dose not given beside the values; settings: concentration not given here
T3 sequence (whole entry): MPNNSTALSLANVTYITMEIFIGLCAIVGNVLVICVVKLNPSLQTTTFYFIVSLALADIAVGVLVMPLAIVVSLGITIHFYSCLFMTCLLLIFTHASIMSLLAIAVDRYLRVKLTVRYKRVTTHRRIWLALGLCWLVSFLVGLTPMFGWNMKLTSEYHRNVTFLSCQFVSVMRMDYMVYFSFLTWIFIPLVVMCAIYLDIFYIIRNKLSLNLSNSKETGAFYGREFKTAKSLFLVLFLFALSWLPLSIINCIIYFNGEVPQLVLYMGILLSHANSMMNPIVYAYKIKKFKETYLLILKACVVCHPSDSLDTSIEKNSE

Adenosine receptor A3 = target: T4, Adenosine receptor A3 (Homo sapiens, UniProt P0DMS8); experiment: Displacement of [3H]PSB-11 from human adenosine A3 receptor expressed in CHO cells; format: cell-based
T4 sequence (P0DMS8 whole entry): T3 sequence (whole entry)

[4] = target: T5, Adenosine receptor A2b (Homo sapiens) (UniProt P29275); experiment: Displacement of [3H]PSB-603 from human adenosine A2B receptor relative to control; parameters: concentration or dose not given beside the values; settings: concentration not given here
T5 sequence (whole entry): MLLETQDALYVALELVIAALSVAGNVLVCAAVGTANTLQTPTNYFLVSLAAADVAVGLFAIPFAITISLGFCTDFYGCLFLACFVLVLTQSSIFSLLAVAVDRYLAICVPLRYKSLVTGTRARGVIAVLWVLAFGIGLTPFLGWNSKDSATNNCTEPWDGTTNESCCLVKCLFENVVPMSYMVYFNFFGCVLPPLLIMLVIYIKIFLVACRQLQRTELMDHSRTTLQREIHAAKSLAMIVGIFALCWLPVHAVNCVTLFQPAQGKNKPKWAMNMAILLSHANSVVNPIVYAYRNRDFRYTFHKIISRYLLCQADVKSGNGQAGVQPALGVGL

Adenosine receptor A2a = Adenosine receptor A2a (Rattus norvegicus, UniProt P30543); experiment: Displacement of [3H]MSX-2 from adenosine A2A receptor in rat brain striatum; format: tissue-based
Adenosine receptor A2b = target: T6, Adenosine receptor A2b (Homo sapiens, UniProt P29275); experiment: Displacement of [3H]PSB-603 from human adenosine A2B receptor
T6 sequence (P29275 whole entry): T5 sequence (whole entry)

Adenosine receptor A1 [5] = target: T7, Adenosine receptor A1 (Rattus norvegicus, UniProt P25099); experiment: Displacement of [3H]CCPA from adenosine A1 receptor in rat brain cortex; format: tissue-based
T7 sequence (P25099 whole entry): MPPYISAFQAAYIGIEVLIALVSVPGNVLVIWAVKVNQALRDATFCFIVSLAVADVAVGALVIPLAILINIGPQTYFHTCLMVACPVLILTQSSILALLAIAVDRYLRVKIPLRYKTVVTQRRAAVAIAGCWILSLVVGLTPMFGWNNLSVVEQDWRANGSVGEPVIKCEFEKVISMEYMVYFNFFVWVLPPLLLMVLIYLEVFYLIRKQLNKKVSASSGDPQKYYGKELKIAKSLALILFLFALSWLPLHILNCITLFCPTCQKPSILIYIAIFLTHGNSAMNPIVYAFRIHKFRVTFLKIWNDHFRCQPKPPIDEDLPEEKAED
Procedure, shortened: (§2)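 Radioligand binding to rat A1 receptors in rat brain cortical membrane preparations. Values are given as Ki, or as % inhibition of radioligand binding at the indicated concentration.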

[6] = target: T8, Adenosine receptor A1 (Rattus norvegicus) (UniProt P25099); experiment: Displacement of [3H]CCPA from adenosine A1 receptor in rat brain cortex relative to control; format: tissue-based; parameters: concentration or dose not given beside the values; settings: concentration not given here; procedure, shortened: as §2
T8 sequence (whole entry): T7 sequence (P25099 whole entry)

[7] = target: T9, Amine oxidase [flavin-containing] A (Homo sapiens, UniProt P21397); experiment: Inhibition of human MAO-A; procedure, shortened: as §1
T9 sequence (P21397 whole entry): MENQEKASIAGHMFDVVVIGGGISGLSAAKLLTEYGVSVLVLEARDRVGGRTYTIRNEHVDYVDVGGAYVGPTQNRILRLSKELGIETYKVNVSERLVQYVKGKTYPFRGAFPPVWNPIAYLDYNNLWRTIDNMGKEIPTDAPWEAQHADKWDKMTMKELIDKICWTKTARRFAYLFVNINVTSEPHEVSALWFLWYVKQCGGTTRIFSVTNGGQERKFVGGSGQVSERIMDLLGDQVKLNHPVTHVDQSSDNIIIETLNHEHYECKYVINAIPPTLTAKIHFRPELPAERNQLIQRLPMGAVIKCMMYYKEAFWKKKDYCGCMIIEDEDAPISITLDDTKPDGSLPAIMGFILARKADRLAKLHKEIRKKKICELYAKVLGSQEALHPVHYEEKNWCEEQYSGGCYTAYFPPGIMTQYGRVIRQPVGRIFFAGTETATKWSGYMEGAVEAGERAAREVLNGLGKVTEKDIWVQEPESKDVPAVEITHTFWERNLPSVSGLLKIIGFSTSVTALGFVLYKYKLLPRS

[8] = target: T10, MAO-A (amine oxidase [flavin-containing] A) (Homo sapiens, UniProt P21397); experiment: Inhibition of human MAO-A at 10 uM relative to control; procedure, shortened: as §1
T10 sequence (P21397 whole entry): T9 sequence (P21397 whole entry)

Adenosine receptor A1 [9] = target: T11, Adenosine receptor A1 (Homo sapiens, UniProt P30542); experiment: Displacement of [3H]CCPA from human adenosine A1 receptor expressed in CHO cells; format: cell-based
T11 sequence (P30542 whole entry): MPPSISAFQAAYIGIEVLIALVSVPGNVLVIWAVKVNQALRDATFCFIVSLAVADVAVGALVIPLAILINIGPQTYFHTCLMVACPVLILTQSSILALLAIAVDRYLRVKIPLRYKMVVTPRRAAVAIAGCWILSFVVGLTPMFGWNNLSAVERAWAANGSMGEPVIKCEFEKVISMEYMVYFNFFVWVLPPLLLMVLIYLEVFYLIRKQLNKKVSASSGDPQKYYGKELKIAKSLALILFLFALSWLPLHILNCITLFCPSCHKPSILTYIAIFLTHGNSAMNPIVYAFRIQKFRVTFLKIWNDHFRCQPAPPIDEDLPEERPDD
Procedure, shortened: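 Radioligand binding to human receptors recombinantly expressed in Chinese hamster ovary (CHO) cells. Results are Ki, or % inhibition of radioligand binding at the indicated concentration.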

Adenosine receptor A2a, sequence (P30543 whole entry): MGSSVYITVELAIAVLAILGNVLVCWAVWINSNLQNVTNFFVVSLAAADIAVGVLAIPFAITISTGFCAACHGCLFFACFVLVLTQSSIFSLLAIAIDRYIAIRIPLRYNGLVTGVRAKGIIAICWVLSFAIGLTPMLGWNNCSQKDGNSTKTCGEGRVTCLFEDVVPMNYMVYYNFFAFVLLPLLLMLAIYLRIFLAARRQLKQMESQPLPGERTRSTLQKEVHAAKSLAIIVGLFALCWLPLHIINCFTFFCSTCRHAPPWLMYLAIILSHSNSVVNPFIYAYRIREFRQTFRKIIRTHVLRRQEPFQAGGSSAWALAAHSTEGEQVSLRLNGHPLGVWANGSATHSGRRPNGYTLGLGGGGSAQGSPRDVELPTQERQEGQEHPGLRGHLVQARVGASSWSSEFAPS

inhibition at 10 µM [1] [%]	IC50 [2] [µM]	inhibition [3] [%]	Ki (Adenosine receptor A3) [µM]	inhibition [4] [%]	Ki (Adenosine receptor A2a) [µM]	Ki (Adenosine receptor A2b) [µM]	Ki (Adenosine receptor A1 [5]) [µM]	inhibition [6] [%]	IC50 [7] [µM]	inhibition at 10 µM [8] [%]	Ki (Adenosine receptor A1 [9]) [µM]	SMILES
29	> 10	5	> 1	-2	0.723	> 1	> 10	18				C#CCn1c(=O)c2c(nc3n2CCCN3CCc2cc(OC)c(OC)c(OC)c2)n(C)c1=O
	5.87	32	> 10	15	1.88	> 1	> 10	35	> 10	4		CCn1c(=O)c2c(nc3n2CCCN3CCc2ccc(OC)c(OC)c2)n(CC)c1=O
30	> 10	23	> 10		9.42	> 1	> 1.5	-1				Cn1c(=O)c2c(nc3n2CCCN3CC(=O)N2CCN(Cc3ccc(Cl)cc3)CC2)n(C)c1=O
	3.26		3.03	20	1.83	> 1	0.506		> 10	28	3.92	CCn1c(=O)c2c(nc3n2CCCN3CCc2ccccc2OC)n(CC)c1=O
	4.96	33	> 10	-4	3.76	> 1	4.42		> 10	15		Cn1c(=O)c2c(nc3n2CCCN3c2cccc(Cl)c2)n(C)c1=O
									> 10	23		Cn1c(=O)c2c(nc(/C=C/c3cccc(Cl)c3)n2C)n(C)c1=O
	2.98		0.541	15	7.31	> 1	> 1.5	23	> 10	5		CCCn1c(=O)c2c(nc3n2CCCN3CC(=O)N2CCN(Cc3ccc(C(F)(F)F)cc3)CC2)n(CCC)c1=O
48	10	29	> 10	11	1.88	> 1	0.545				6.65	CCn1c(=O)c2c(nc3n2CCCN3c2ccc(F)cc2)n(CC)c1=O
21	> 10	4	> 1	1	6.22	> 0.3	1.83					C#CCn1c(=O)c2c(nc3n2CCCN3Cc2cccnc2)n(C)c1=O
	6.39		6.8	21	5.37	> 1	1.24		> 10	4		CCn1c(=O)c2c(nc3n2CCCN3c2cccc(OC)c2)n(CC)c1=O
33	> 10		3.41	29	2.65	> 1	> 10	31				CCn1c(=O)c2c(nc3n2CCCN3CCc2cccc(OC)c2)n(CC)c1=O
50	10			7	3.03		0.555		> 10	11	10.2	C#CCn1c(=O)c2c(nc3n2CCCN3Cc2ccc(OC)cc2)n(C)c1=O
64	10			17	1.48	> 1	5.22		> 10	5		C#CCn1c(=O)c2c(nc3n2CCCN3c2ccc(C(C)C)cc2)n(C)c1=O
	0.0629	30	> 10	5	3.69	> 1	4.01		> 10	10		Cn1c(=O)c2c(nc3n2CCCN3Cc2ccc(Cl)c(Cl)c2)n(C)c1=O
30	> 10	28	> 1	9	2.04	> 1	0.228				9.65	C#CCn1c(=O)c2c(nc3n2CCCN3c2cc(OC)cc(OC)c2)n(C)c1=O
15	> 10	28	> 1	0	8.22	> 1	> 1.5	17				CCCn1c(=O)c2c(nc3n2CCCN3CC(=O)N2CCN(Cc3ccccc3)CC2)n(CCC)c1=O
	3.72	37	> 10	3	1.7	> 1	0.321		> 10	-3	1.04	CCn1c(=O)c2c(nc3n2CCCN3C2CCCCC2)n(CC)c1=O
25	> 10	24	> 10	6	3.87	> 1	> 10	14				CCn1c(=O)c2c(nc3n2CCCN3CCc2cc(OC)c(OC)c(OC)c2)n(CC)c1=O
